The record followed here is ChEMBL document CHEMBL4138045 (Medchemcomm, 2017).

pEC50, pKi: −log10 of the molar value. Calls of active or inactive are those of the source. No cut-off for these calls is given here. Where only a bound is given, the exact number is not on record here.

The target in test [1] is Mu-type opioid receptor (Mus musculus) (UniProt P42866). Nature of the test: Agonist activity at mouse MOR expressed in CHO cell membranes assessed as induction of [35S]GTPgammaS binding after 90 mins by scintillation spectroscopy relative to DAMGO. The format is functional. (Binding of GTPγS marks nucleotide exchange on a G protein.)
Sequence of Mu-type opioid receptor (Mus musculus) (P42866 whole entry): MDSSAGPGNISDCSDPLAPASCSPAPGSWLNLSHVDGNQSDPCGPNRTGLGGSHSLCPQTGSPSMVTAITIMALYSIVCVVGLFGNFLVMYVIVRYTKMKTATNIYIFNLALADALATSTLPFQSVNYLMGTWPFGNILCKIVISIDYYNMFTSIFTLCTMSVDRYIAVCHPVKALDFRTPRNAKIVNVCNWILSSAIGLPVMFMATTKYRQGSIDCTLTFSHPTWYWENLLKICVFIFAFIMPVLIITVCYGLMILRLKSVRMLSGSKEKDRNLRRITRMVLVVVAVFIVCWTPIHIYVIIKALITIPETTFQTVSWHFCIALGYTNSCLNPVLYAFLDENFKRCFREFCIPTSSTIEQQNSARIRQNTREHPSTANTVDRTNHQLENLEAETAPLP
In test [2] the target is T1, Mu-type opioid receptor (Mus musculus, UniProt P42866). The test can be described thus: Agonist activity at mouse MOR expressed in CHO cell membranes assessed as induction of [35S]GTPgammaS binding after 90 mins by scintillation spectroscopy. It counts as functional. A digest of the protocol:
(§1)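 Agonist-stimulated [35S]GTPγS binding in membranes from opioid receptor-transfected cells. Membrane protein 50 µg mL-1, 90 min incubation. Potency taken as EC50. Three separate assays, each in triplicate, reported as mean ± SEM.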

For test [3], the target named is T2, Kappa-type opioid receptor (Mus musculus, UniProt P33534). The test can be described thus: Displacement of [125I]BNtxA from mouse KOR expressed in CHO cell membranes after 90 mins by filter binding assay. A digest of the protocol: (§2)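 Competition binding with [125I]BNtxA (0.1 nM) in membranes of CHO cells expressing mouse MOR, DOR or KOR. Protein 10-20 μg mL-1, 90 min incubation. Ki obtained by nonlinear regression. At least 3 assays, mean ± SEM.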
T2 sequence (P33534 whole entry): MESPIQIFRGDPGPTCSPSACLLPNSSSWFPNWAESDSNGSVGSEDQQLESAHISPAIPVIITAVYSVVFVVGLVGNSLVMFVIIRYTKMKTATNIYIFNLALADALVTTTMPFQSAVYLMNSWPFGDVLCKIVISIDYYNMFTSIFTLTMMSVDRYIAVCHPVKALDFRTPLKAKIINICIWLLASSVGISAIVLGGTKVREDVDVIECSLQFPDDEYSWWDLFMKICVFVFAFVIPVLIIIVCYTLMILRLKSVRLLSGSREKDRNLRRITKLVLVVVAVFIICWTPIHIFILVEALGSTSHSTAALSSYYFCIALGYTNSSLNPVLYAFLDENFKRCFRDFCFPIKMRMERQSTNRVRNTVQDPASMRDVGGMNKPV
(In general: Loss of bound radioactivity is the signal in a displacement assay; it reports binding, not function.)

In test [4] the target is T1, Mu-type opioid receptor. Nature of the test: Displacement of [125I]BNtxA from mouse MOR expressed in CHO cell membranes after 90 mins by filter binding assay. The gist of the method:
as §2

Test [5] addresses Delta-type opioid receptor (Mus musculus, UniProt P32300). Nature of the test: Displacement of [125I]BNtxA from mouse DOR expressed in CHO cell membranes after 90 mins by filter binding assay. The gist of the method: as §2
Test [6] has as its system Mus musculus. The test can be described thus: Antinociceptive activity in icv dosed CD1 mouse after 15 mins by radiant heat tail flick method. The format is functional. A digest of the protocol:
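Compounds given intracerebroventricularly to groups of mice (n = 5) as cumulative doses. Tail-flick tested 15 min later, at peak effect, to build the dose-response curve and ED50. Two independent determinations.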
For orientation: In hot-plate and tail-flick tests a longer latency is read as antinociception.

The test system of test [7] is Mus musculus. The test can be described thus: Antinociceptive activity in CD1 mouse at 30 mg/kg, sc after 30 mins by radiant heat tail flick method relative to control. It counts as functional. A digest of the protocol: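 CD1 mice (n = 10) dosed sc at 30 mg kg-1. Radiant heat tail-flick tested 30 min after injection. Values given as mean ± SEM percent antinociception.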

The species named for test [8] is Mus musculus. Nature of the test: Selectivity ratio of Ki for mouse DOR to Ki for mouse MOR.
The species entered for test [9] is Mus musculus. The test can be described thus: Selectivity ratio of Ki for mouse KOR to Ki for mouse MOR.
Test [10] deals with Kappa-type opioid receptor (Mus musculus) (UniProt P33534). The test can be described thus: Agonist activity at mouse KOR expressed in CHO cell membranes assessed as induction of [35S]GTPgammaS binding after 90 mins by scintillation spectroscopy relative to U50488H. It counts as functional.
Sequence of Kappa-type opioid receptor (Mus musculus) (P33534 whole entry): as above
Test [11] concerns the target T2, Kappa-type opioid receptor. The test can be described thus: Agonist activity at mouse KOR expressed in CHO cell membranes assessed as induction of [35S]GTPgammaS binding after 90 mins by scintillation spectroscopy. The format is functional. The gist of the method:
as §1

Test [12] deals with Mus musculus. The test can be described thus: Antinociceptive activity in CD1 mouse at 30 mg/kg, sc after 30 mins in presence of MOR antagonist beta-FNA by radiant heat tail flick method. It counts as functional, organism-based. A digest of the protocol: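 CD1 mice (n = 10) given compound at 30 mg kg-1 sc, with or without β-funaltrexamine (40 mg kg-1 sc) 24 h before agonist. Tail-flick tested 30 min after the agonist.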

Test [13] deals with Mus musculus. The test can be described thus: Antinociceptive activity in CD1 mouse at 30 mg/kg, sc after >24 hrs by radiant heat tail flick method. The format is functional, organism-based. A digest of the protocol:
(§3)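 Time course in CD1 mice (n = 10) after sc dosing at 30 mg kg-1, measured by radiant heat tail flick. Two independent determinations.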

Test [14] deals with Mus musculus. The test can be described thus: Antinociceptive activity in CD1 mouse at 7.5 ug, icv after >24 hrs by radiant heat tail flick method. The format is functional, organism-based. A digest of the protocol:
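Time course in CD1 mice (n = 10) after icv administration of 7.5 µg, measured by tail flick. Two independent determinations.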

Test [15] concerns Mus musculus. Nature of the test: Antinociceptive activity in CD1 mouse at 30 mg/kg, sc after 3 hrs by radiant heat tail flick method. It counts as functional, organism-based. The gist of the method:
as §3

Sequence of Delta-type opioid receptor (P32300 whole entry): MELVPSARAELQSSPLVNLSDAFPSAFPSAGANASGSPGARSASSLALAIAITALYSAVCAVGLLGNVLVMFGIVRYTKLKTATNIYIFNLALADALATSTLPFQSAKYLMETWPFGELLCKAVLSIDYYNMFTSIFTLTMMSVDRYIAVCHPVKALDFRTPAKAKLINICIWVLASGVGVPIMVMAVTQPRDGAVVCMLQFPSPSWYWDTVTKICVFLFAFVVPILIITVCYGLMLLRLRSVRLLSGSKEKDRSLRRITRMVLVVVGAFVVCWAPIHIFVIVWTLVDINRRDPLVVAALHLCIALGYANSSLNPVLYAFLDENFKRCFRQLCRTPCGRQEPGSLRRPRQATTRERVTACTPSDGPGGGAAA
T1 sequence (P42866 whole entry): as the sequence (P42866 whole entry) above

By Emax is commonly meant the size of the effect at its maximum, as opposed to the concentration needed. The term pEC50 denotes the EC50 on a negative log10 scale, so that one unit is a factor of ten. Broadly, the pKi is −log10 of the Ki, conventionally taken in molar units. Low readings indicate a high Ki, high ones a low Ki. With `CN1CC[C@]23c4c5ccc(O)c4O[C@H]2[C@@H](NC(=O)c2ccncc2)C=C[C@H]3[C@H]1C5`, the Emax in [1] is 114%. Moreover, the pEC50 in test [2] is 8.34. The pKi was 7.11 in test [3], 8.70 in [4] and 7.19 in test [5]. Also, the ED50 in test [6] amounted to 2 µg. In test [7], this molecule gave an MPE of 38%. The Ratio Ki worked out at 32.5 in [8] and 39 in test [9].

`CN1CC[C@]23c4c5ccc(O)c4O[C@H]2[C@H](NC(=O)/C=C/c2ccccc2)C=C[C@H]3[C@H]1C5`: the Emax in test [1] is 95.3%; in test [10], 106%.

For the molecule `CN1CC[C@]23c4c5ccc(O)c4O[C@H]2[C@@H](NC(=O)c2cccnc2)C=C[C@H]3[C@H]1C5`, the maximal response (Emax) in test [1] was determined as 114%; in test [10] it was 87.9%. The pEC50 in test [2] is 8.55; in [11], 7.23. Also, the pKi in test [3] was 7.72; in test [4], 8.90; in test [5], 7.46. This molecule returned an ED50 in [6] of 0.51 µg. In test [7], this molecule came in with an MPE of 35%. For the same molecule, the figures for the Ratio Ki in [8] and in test [9] were 27.5 and 15.2, respectively.

Consider `CN1CC[C@]23c4c5ccc(O)c4O[C@H]2[C@@H](NC(=O)c2cccnc2)CC[C@H]3[C@H]1C5`, for which the Emax in test [1] amounted to 117%. The pEC50 in [2] is 8.10. In addition, the pKi in test [3] is 6.92; in test [4] it was 8.48; in test [5], 6.89. The result in test [12] was inactive. In addition, in test [6], the ED50 is 1.8 µg. In [7], this molecule gave an MPE of 83%. Besides, the Ratio Ki stood at 39.6 in test [8] and 36.2 in test [9]. The result in test [13] and in test [14] was Active.

Regarding `CN1CC[C@]23c4c5ccc(O)c4O[C@H]2[C@@H](NC(=O)c2ccncc2)CC[C@@]3(O)[C@H]1C5`, the Emax in test [1] amounted to 115%. Further, the pEC50 in test [2] was 7.58. The values for the pKi in test [3], in [4] and in test [5] were below 7.00, 8.15 and 6.76, respectively. Also, the Ratio Ki in test [8] was 24.7; in test [9], above 14.2.

For the molecule `CN1CC[C@]23c4c5ccc(O)c4O[C@H]2[C@@H](NC(=O)c2cccnc2)CC[C@@]3(O)[C@H]1C5`, the Emax in test [1] was 121%. Further, the pEC50 in [2] was 7.59. Besides, the pKi in [3] is below 7.00; in test [4], 8.16; in test [5] it was 6.98. Further, the results for the Ratio Ki in [8] and in test [9] were 15 and above 14.5, respectively.

Regarding `CN1CC[C@]23c4c5ccc(O)c4O[C@H]2[C@@H](O)C=C[C@H]3[C@H]1C5` [MORPHINE], the outcome in test [15] was Active. Besides, in [6], the ED50 is 0.53 µg.

For `CN1CC[C@]23c4c5ccc(O)c4O[C@H]2[C@@H](NC(=O)c2ccncc2)CC[C@H]3[C@H]1C5`, the Emax in test [1] amounted to 115%. The pEC50 in test [2] was 8.09. Also, the pKi in test [3] is below 7.00; in [4], 8.43; in test [5] it was 6.70. The outcome in [12] was inactive. Besides, in test [6], the ED50 was determined as 0.7 µg. This molecule gave an MPE in [7] of 78%. In addition, the Ratio Ki in [8] is 53.2; in test [9], above 26.8. Moreover, the result in [13] and in test [14] was Active.

With `COc1ccc2c3c1O[C@H]1[C@@H](NC(=O)c4ccncc4)C=C[C@H]4[C@@H](C2)N(C)CC[C@@]341`, the negative logarithm of the Ki (pKi) in test [3] is below 7.00; in test [4], 7.39; in [5], 6.37. For the same molecule, the Ratio Ki in test [8] is 10.4; in test [9] it was above 2.5.
